Test results: ChEMBL document CHEMBL5678798 (Clin Cancer Res, 2009)
Activity calls are given as the source filed them. No cut-off for these calls is given here.

How the values were obtained:
[1] = test system: HT-29; assay: Antitumor activity against human HT-29 cells xenografted in nu/nu CD-1 mouse assessed as reduction in tumor growth at 30 mg/kg, po for 21 days relative to control; type: functional; details: HT-29, 504 h, time 21 day, read-out: TGI
Method in brief: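 Exponentially growing cells implanted s.c. in the right flank of 8–10-wk-old female athymic nu/nu CD-1 mice. At 150–200 mm3, block-randomized by tumor size into groups of eight. Oral dosing once or twice daily for 21 d; vehicle 20% sulfobutylether-β-cyclodextrin, pH 3.5. Calipers twice weekly; volume = length×width²/2. Growth inhibition = 100×[1 − treated growth/vehicle growth].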

[2] = molecular target: Proto-oncogene tyrosine-protein kinase receptor Ret (Homo sapiens) (UniProt P07949); assay: Inhibition of N-Terminal GST-tagged recombinant human Ret (658 to end residues) expressed in baculovirus infected Sf21 cells at 0.3 uM by filter binding assay relative to control
Method in brief: (§1)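 KinaseProfiler panel of 233 kinases: radiometric filter-binding activity assays with compound at 0.3 or 3 µmol/L. Read-out is percent inhibition.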

[3] = molecular target: Cyclin-dependent kinase 16 (Homo sapiens, UniProt Q00536); assay: Inhibition of PCTAIRE1 (unknown origin)
[4] = molecular target: Tyrosine-protein kinase ABL2 (Homo sapiens) (UniProt P42684); assay: Inhibition of N-terminal His6-tagged recombinant human Arg (38 to end residues) expressed in baculovirus infected Sf21 cells at 3 uM by filter binding assay relative to control
[5] = molecular target: 3-phosphoinositide-dependent protein kinase 1 (Homo sapiens, UniProt O15530); assay: Inhibition of PDK1 (unknown origin)
3-phosphoinositide-dependent protein kinase 1, sequence (O15530 whole entry): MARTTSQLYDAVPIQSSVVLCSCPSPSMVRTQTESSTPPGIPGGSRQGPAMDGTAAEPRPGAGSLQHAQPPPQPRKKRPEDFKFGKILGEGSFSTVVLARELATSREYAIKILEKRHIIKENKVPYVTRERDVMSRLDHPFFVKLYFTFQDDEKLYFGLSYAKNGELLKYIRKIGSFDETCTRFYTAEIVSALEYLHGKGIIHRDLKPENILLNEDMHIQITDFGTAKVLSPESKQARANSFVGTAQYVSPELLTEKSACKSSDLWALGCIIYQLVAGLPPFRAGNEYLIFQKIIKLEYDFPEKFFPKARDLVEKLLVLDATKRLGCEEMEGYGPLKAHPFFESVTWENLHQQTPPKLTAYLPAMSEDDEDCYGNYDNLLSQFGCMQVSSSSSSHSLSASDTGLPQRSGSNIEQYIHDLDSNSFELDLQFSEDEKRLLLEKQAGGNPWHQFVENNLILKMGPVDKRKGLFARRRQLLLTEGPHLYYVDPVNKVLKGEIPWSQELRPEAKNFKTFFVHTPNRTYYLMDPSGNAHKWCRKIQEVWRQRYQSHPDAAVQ

[6] = molecular target: Serine/threonine-protein kinase pim-1 (Homo sapiens) (UniProt P11309); assay: Inhibition of N-terminal GST-tagged recombinant human full-length Pim-1 expressed in Escherichia coli cells at 0.3 uM by filter binding assay relative to control
Method in brief: (§2)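 Outsourced single-concentration screen in a commercial panel of 233 protein kinases, run as radiometric filter-binding activity assays. Test agent was tested at 0.3 or 3 µmol/L, as given in each line, from a 10 mmol/L DMSO stock. Activity is expressed as percent inhibition relative to control.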

[7] = molecular target: Tyrosine-protein kinase Lck (Homo sapiens, UniProt P06239); assay: Inhibition of LCK (unknown origin)
[8] = test system: A549; assay: Antiproliferative activity against human A549 cells assessed as reduction in cell viability after 72 hrs by CellTiter-Glo assay; type: functional, cell-based; details: A549, 72 h
Method in brief: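 Cells seeded in 96-well plates, left overnight at 37°C, then exposed to a range of test concentrations for 72 h. Viability read by CellTiter-Glo luminescence; IC50 from four-parameter curve fit. Lines kept at 37°C, 5% CO2, in recommended growth medium.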

[9] = molecular target: NUAK family SNF1-like kinase 1 (Homo sapiens) (UniProt O60285); assay: Inhibition of N-terminal 6His-tagged recombinant human ARK5 (2 to end residues) expressed in baculovirus infected Sf21 cells at 0.3 uM by filter binding assay relative to control; method in brief: as §1
NUAK family SNF1-like kinase 1 (Homo sapiens), sequence (O60285 whole entry): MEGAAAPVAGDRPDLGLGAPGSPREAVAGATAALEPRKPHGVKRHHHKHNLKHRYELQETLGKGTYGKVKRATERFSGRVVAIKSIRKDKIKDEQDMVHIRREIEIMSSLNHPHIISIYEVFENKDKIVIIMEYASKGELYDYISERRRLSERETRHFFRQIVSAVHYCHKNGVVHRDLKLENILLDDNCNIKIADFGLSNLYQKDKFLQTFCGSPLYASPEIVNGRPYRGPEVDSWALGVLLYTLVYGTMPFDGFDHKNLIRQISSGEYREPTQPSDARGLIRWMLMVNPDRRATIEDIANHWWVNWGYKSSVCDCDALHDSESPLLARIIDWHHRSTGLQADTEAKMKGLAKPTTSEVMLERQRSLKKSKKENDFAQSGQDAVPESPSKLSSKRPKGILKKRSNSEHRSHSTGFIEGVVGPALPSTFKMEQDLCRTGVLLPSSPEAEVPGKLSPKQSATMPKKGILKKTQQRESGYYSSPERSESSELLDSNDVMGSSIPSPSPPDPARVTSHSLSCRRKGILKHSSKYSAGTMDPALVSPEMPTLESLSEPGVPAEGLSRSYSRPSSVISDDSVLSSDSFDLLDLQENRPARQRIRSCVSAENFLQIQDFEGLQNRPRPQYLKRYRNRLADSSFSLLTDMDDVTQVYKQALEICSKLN

[10] = test system: NCI-H929; assay: Induction of cell cycle arrest in human NCI-H929 cells assessed as decrease in cells accumulation at S phase at 0.03 to 10 uM incubated for 24 to 48 hrs by propidium iodide staining based flow cytometric analysis; type: functional; details: dose 0.03-10 µM, time lower 24.0 hrs, time upper […]
Method in brief: (§3)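 COLO 205, MCF-7 or NCI-H929 cells seeded in 96-well plates overnight at 37°C, then exposed to DMSO or increasing compound concentrations for 24 or 48 h. Fixed and stained with propidium iodide (Vindelov method), then analysed by flow cytometry for sub-G1, G1, S and G2-M fractions. Experiment repeated twice.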

[11] = Inhibition of p70S6K (unknown origin); parameters: species or system Homo sapiens
[12] = molecular target: Fibroblast growth factor receptor 1 (Homo sapiens, UniProt P11362); assay: Inhibition of N-terminal GST-tagged recombinant human FGFR1 (456 to 765 residues) expressed in baculovirus infected Sf21 cells by filter binding assay
Fibroblast growth factor receptor 1, sequence (P11362 whole entry, the tested form may be a part): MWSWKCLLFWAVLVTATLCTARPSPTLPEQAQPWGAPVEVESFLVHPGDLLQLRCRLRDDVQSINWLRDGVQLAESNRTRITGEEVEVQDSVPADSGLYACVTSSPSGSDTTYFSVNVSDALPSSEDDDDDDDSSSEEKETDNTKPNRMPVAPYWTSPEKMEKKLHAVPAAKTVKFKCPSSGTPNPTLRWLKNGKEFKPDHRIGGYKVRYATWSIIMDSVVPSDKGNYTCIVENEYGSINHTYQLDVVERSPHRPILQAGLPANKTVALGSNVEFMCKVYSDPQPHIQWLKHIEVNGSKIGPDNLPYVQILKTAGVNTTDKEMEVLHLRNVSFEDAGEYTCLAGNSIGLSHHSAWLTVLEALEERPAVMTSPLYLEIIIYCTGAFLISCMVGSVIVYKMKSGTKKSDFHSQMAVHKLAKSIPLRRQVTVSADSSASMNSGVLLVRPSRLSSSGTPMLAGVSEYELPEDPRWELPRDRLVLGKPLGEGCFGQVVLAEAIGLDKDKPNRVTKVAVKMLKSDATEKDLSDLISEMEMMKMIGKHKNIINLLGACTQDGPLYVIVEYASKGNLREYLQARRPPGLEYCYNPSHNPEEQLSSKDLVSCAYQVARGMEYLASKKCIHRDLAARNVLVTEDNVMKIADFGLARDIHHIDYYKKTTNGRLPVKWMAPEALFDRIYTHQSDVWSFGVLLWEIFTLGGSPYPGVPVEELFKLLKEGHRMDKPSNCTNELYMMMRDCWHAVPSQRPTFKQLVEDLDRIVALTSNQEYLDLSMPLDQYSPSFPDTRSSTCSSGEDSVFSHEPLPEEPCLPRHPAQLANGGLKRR

[13] = molecular target: Serine/threonine-protein kinase TBK1 (Homo sapiens) (UniProt Q9UHD2); assay: Inhibition of N-terminal His6-tagged recombinant full-length human TBK1 expressed in baculovirus infected Sf21 cells at 0.3 uM by filter binding assay relative to control; method in brief: as §2
[14] = molecular target: Dual specificity protein kinase CLK2 (Homo sapiens) (UniProt P49760); assay: Inhibition of N-terminal GST-tagged recombinant human CLK2 (138 to end residues) expressed in baculovirus infected Sf21 cells at 0.3 uM by filter binding assay relative to control; method in brief: as §2
[15] = molecular target: Serine/threonine-protein kinase Sgk1 (Homo sapiens) (UniProt O00141); assay: Inhibition of human SGK at 3 uM by filter binding assay relative to control
Serine/threonine-protein kinase Sgk1 (Homo sapiens), sequence (O00141 whole entry): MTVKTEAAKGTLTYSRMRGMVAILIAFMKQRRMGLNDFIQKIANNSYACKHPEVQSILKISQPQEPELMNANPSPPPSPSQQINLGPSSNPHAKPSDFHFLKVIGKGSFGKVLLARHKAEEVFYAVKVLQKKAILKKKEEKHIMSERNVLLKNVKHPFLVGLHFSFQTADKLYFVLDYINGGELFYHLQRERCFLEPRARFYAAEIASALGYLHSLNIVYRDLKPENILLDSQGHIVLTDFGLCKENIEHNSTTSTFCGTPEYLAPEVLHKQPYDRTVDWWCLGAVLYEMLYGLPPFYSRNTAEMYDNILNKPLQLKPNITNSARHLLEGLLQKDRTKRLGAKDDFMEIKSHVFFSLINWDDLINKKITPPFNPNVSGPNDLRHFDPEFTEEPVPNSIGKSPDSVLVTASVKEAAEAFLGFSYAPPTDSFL

[16] = molecular target: Aurora kinase A (Homo sapiens, UniProt O14965); assay: Inhibition of N-terminal 6His-tagged recombinant full-length human Aurora-A expressed in Sf21 cells by filter binding assay
[17] = molecular target: Glycogen synthase kinase-3 alpha (Homo sapiens) (UniProt P49840); assay: Inhibition of N-terminal His6-tagged recombinant human GSK3alpha (2 to end residues) expressed in Sf21 cells at 0.3 uM by filter binding assay relative to control
Glycogen synthase kinase-3 alpha (Homo sapiens), sequence (P49840 2-483 limits assumed): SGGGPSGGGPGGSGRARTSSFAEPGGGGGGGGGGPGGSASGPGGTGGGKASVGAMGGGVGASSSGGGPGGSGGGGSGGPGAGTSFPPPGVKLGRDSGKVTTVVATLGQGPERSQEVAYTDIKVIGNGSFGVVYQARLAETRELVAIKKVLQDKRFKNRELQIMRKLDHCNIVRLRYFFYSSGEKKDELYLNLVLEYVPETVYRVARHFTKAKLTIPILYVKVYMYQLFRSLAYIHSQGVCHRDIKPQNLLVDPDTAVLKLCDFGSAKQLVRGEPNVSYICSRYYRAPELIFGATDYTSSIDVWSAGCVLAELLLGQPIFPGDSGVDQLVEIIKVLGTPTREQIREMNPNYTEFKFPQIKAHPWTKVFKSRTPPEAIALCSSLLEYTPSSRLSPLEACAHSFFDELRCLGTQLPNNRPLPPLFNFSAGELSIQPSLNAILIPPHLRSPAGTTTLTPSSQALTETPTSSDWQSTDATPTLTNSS

[18] = molecular target: Testis-specific serine/threonine-protein kinase 2 (Homo sapiens) (UniProt Q96PF2); assay: Inhibition of N-terminal His6-tagged recombinant full length human TSSK2 expressed in baculovirus infected Sf21 cells at 0.3 uM by filter binding assay relative to control; method in brief: as §2
Testis-specific serine/threonine-protein kinase 2 (Homo sapiens), sequence (Q96PF2 whole entry): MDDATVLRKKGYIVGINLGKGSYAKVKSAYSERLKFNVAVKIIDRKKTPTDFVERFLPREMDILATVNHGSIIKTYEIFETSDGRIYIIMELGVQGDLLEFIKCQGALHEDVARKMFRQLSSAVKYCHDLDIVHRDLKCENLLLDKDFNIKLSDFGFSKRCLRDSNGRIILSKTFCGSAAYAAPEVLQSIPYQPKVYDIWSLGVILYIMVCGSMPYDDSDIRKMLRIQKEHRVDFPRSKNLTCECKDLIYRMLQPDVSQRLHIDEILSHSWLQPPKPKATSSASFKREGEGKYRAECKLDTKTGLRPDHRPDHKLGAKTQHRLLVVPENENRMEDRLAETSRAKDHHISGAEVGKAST

[19] = test system: MCF7; assay: Induction of cell cycle arrest in human MCF7 cells assessed as cells accumulation at S phase at 1 umol/L incubated for 48 hrs by propidium iodide staining based flow cytometric analysis (reference value: 10%); type: functional; details: dose 1 µmol/L, at 1 µM; method in brief: as §3
[20] = molecular target: Discoidin domain-containing receptor 2 (Homo sapiens) (UniProt Q16832); assay: Inhibition of N-terminal His6-tagged recombinant human DDR2 (467 to end residues) expressed in baculovirus infected Sf21 cells at 0.3 uM by filter binding assay relative to control
Discoidin domain-containing receptor 2 (Homo sapiens), sequence (Q16832 whole entry, the tested form may be a part): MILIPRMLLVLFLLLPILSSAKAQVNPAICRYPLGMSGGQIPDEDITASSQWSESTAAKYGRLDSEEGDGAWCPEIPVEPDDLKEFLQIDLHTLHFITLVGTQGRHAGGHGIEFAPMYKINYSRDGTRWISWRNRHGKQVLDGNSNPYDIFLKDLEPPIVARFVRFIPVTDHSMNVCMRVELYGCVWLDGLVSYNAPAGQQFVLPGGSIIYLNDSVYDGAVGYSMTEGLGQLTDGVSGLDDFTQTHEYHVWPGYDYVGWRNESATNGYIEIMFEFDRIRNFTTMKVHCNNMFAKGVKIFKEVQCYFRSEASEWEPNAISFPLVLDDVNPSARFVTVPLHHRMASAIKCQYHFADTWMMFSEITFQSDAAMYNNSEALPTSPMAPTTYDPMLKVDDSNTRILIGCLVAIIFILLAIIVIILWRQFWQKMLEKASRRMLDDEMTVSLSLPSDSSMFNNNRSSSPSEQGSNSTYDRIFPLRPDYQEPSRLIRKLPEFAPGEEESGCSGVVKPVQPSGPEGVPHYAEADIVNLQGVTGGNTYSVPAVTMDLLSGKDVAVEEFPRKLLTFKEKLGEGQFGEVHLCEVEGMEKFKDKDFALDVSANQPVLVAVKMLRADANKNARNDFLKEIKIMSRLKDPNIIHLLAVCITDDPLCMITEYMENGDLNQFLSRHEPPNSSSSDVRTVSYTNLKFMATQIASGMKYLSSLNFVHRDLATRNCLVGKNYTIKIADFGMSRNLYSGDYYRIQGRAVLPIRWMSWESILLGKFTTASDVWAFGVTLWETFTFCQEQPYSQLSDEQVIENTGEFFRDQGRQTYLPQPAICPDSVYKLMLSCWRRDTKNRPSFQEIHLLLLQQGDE

[21] = Antiproliferative activity against IGF1-stimulated mouse NIH-3T3/LISN cells over expressing human IGF1R assessed as reduction in cell viability preincubated for 2 hr followed by IGF1R stimulation and measured after 72 hrs by CellTiter-Glo assay; type: functional, cell-based
Method in brief: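 NIH-3T3 overexpressing human IGF-IR, kept in DMEM/10% FBS with 500 µg/mL G418. Seeded on collagen-coated 96-well plates and allowed to adhere 24 h. Switched to serum-free medium, compound or DMSO added for 2 h, then IGF-I 30 ng/mL. Incubated 72 h at 37°C. Read by CellTiter-Glo; IC50 by four-parameter fit.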

[22] = molecular target: Fibroblast growth factor receptor 4 (Homo sapiens) (UniProt P22455); assay: Inhibition of N-terminal His6-tagged recombinant human FGFR4 (442 to 755 residues) expressed in baculovirus infected Sf21 cells at 3 uM by filter binding assay relative to control
Fibroblast growth factor receptor 4 (Homo sapiens), sequence (P22455 22-802 limits assumed): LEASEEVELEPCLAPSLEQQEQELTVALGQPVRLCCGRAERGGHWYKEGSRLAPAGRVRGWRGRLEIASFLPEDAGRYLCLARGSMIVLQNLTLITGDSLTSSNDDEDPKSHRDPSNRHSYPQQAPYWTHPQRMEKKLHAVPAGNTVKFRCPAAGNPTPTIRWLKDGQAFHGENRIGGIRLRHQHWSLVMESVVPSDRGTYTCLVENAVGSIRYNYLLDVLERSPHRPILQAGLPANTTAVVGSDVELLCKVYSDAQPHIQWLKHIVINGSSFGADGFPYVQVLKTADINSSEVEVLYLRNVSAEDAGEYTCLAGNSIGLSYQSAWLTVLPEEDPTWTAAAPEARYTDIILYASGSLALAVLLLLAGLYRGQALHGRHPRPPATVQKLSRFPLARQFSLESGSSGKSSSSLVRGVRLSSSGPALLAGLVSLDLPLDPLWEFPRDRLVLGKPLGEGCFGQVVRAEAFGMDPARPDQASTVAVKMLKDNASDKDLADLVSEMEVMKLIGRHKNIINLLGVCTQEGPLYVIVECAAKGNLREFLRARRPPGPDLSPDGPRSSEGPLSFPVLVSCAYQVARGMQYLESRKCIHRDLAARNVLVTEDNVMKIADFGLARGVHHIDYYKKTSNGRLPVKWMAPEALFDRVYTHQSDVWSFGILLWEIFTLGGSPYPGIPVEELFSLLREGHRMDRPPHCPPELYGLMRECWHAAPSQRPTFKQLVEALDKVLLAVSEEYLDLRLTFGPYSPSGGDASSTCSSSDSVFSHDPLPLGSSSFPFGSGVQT

[23] = species on record: Homo sapiens; assay: Inhibition of N-terminal GST-tagged recombinant human MAPK1 expressed in Escherichia coli at 3 uM by filter binding assay relative to control; method in brief: as §2

With CCc1cc(Nc2nccc(-c3c(-c4ccc(OC)c(C(=O)Nc5c(F)cccc5F)c4)nc4ccccn34)n2)c(OC)cc1N1CCC(N2CCN(S(C)(=O)=O)CC2)CC1 the inhibition in vivo at 30 mg/kg [1] was 47%, the inhibition [2] was 30% and the IC50 [3] was greater than 10 µM. The inhibition [4] was 33%, the IC50 [5] was greater than 10 µM and the inhibition [6] was -8%. For the same compound, the IC50 [7] was 8 µM, the IC50 [8] was greater than 20 µM and the inhibition [9] was 4%. For the same compound, the Activity [10] was “Active”, the IC50 [11] was greater than 10 µM and the IC50 [12] was 1880 nM. The inhibition [13] was 18%, the inhibition [14] was 0% and the inhibition [15] was 1%. It also gave an IC50 [16] of 159 nM, an inhibition [17] of -10% and an inhibition [18] of 4%. The Activity [19] was 5%, the inhibition [20] was 0% and the IC50 [21] was 60 nM. It also gave an inhibition [22] of 29% and an inhibition [23] of -10%.
